Results taken from ChEMBL document CHEMBL3232885, “Synthesis, characterization and pharmacological screening of some novel 5-imidazopyrazole incorporated polyhydroquinoline derivatives” (Eur J Med Chem, 2014).
In brackets after ≈: the same amount, converted by molar mass.

Columns and labels:
Escherichia coli = test: Antibacterial activity against Escherichia coli MTCC 443 assessed as growth inhibition after 24 to 48 hrs by broth microdilution method; format: functional
Summary of the method: (§1)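 Bacteria were grown in Mueller-Hinton broth with inoculum adjusted to 10⁸ CFU mL⁻¹ by turbidity. Compounds were serially diluted in 2% aqueous DMSO and incubated at 37 °C overnight. Growth was checked by subculture at 24 and 48 h. MIC was taken as the highest dilution with no turbidity after spot subculture.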

Clostridium tetani = test: Antibacterial activity against Clostridium tetani MTCC 449 assessed as growth inhibition after 24 to 48 hrs by broth microdilution method; format: functional
Candida albicans = test: Antifungal activity against Candida albicans MTCC 227 assessed as growth inhibition after 24 to 48 hrs by broth microdilution method; format: functional
Summary of the method: (§2)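 Fungal nutrition used Sabouraud Dextrose broth with inoculum at 10⁸ CFU mL⁻¹ by turbidity. Serial compound dilutions were made in 2% DMSO in water. Growth was noted on subculture after 24 and 48 h. MIC was taken as the highest dilution preventing visible turbidity after spot subculture.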

Salmonella typhi = test: Antibacterial activity against Salmonella typhi MTCC 98 assessed as growth inhibition after 24 to 48 hrs by broth microdilution method; format: functional, Salmonella enterica subsp. enterica serovar Typhi; details: Salmonella enterica
Plasmodium falciparum = test: Antimalarial activity against chloroquine/quinine sensitive Plasmodium falciparum assessed as parasite growth inhibition after 48 hrs; format: functional, organism-based
Vibrio cholerae = test: Antibacterial activity against Vibrio cholerae MTCC 3906 assessed as growth inhibition after 24 to 48 hrs by broth microdilution method; format: functional
[1] = tested on: Mycobacterium tuberculosis; test: Antitubercular activity against Mycobacterium tuberculosis H37Rv assessed as inhibition of colony formation at 250 ug/mL after 2 to 4 weeks by Lowensteine-Jensen method relative to control; format: functional
Aspergillus fumigatus = test: Antifungal activity against Aspergillus fumigatus MTCC 3008 assessed as growth inhibition after 24 to 48 hrs by broth microdilution method; format: functional; summary of the method: as §2
Streptococcus pneumoniae = test: Antibacterial activity against Streptococcus pneumoniae MTCC 1936 assessed as growth inhibition after 24 to 48 hrs by broth microdilution method; format: functional; summary of the method: as §1
[2] = tested on: Mycobacterium tuberculosis; test: Antitubercular activity against Mycobacterium tuberculosis H37Rv assessed as inhibition of colony formation at 100 ug/mL after 2 to 4 weeks by Lowensteine-Jensen method relative to control; format: functional
Bacillus subtilis = test: Antibacterial activity against Bacillus subtilis MTCC 441 assessed as growth inhibition after 24 to 48 hrs by broth microdilution method; format: functional; summary of the method: as §1

SMILES	MIC (Escherichia coli) [µg/mL]	MIC (Clostridium tetani) [µg/mL]	MIC (Candida albicans) [µg/mL]	MIC (Salmonella typhi) [µg/mL]	IC50 (Plasmodium falciparum) [µg/mL]	MIC (Vibrio cholerae) [µg/mL]	inhibition at 250 µg/mL [1] [%]	MIC (Aspergillus fumigatus) [µg/mL]	MIC (Streptococcus pneumoniae) [µg/mL]	inhibition at 100 µg/mL [2] [%]	MIC (Bacillus subtilis) [µg/mL]
COc1ccc(N2C(N)=C(C#N)C(c3c(C)nn(-c4ccccc4)c3-n3ccnc3)C3=C2CC(C)(C)CC3=O)cc1 (stereo unspecified)	200 (≈ 367 µM)	100 (≈ 183 µM)	1000 (≈ 1830 µM)	100 (≈ 183 µM)	0.086 (≈ 0.158 µM)	250 (≈ 458 µM)	91	500 (≈ 916 µM)	100 (≈ 183 µM)	88	125 (≈ 229 µM)
CCOC(=O)C1=C(N)N(c2cccc(O)c2)C2=C(C(=O)CC(C)(C)C2)C1c1c(C)nn(-c2ccccc2)c1-n1ccnc1 (stereo unspecified)	200 (≈ 346 µM)	250 (≈ 432 µM)	250 (≈ 432 µM)	200 (≈ 346 µM)	0.072 (≈ 0.124 µM)	125 (≈ 216 µM)	12	1000 (≈ 1730 µM)	200 (≈ 346 µM)	9	500 (≈ 864 µM)
CCOC(=O)C1=C(N)N(c2ccccc2)C2=C(C(=O)CC(C)(C)C2)C1c1c(C)nn(-c2ccccc2)c1-n1ccnc1 (stereo unspecified)	250 (≈ 444 µM)	200 (≈ 355 µM)	250 (≈ 444 µM)	200 (≈ 355 µM)	1.47 (≈ 2.61 µM)	125 (≈ 222 µM)	45	500 (≈ 889 µM)	500 (≈ 889 µM)	37	250 (≈ 444 µM)
Cc1nn(-c2ccccc2)c(-n2ccnc2)c1C1C(C(N)=O)=C(N)N(c2ccc(O)cc2)C2=C1C(=O)CCC2 (stereo unspecified)	200 (≈ 383 µM)	200 (≈ 383 µM)	1000 (≈ 1920 µM)	100 (≈ 192 µM)	0.033 (≈ 0.0633 µM)	500 (≈ 959 µM)	67	1000 (≈ 1920 µM)	250 (≈ 479 µM)	60	200 (≈ 383 µM)
Cc1nn(-c2ccccc2)c(-n2ccnc2)c1C1C(C#N)=C(N)N(c2ccc(O)cc2)C2=C1C(=O)CC(C)(C)C2 (stereo unspecified)	200 (≈ 376 µM)	500 (≈ 941 µM)	500 (≈ 941 µM)	250 (≈ 470 µM)	1.23 (≈ 2.31 µM)	250 (≈ 470 µM)	94	1000 (≈ 1880 µM)	200 (≈ 376 µM)	94	250 (≈ 470 µM)
Cc1nn(-c2ccccc2)c(-n2ccnc2)c1C1C(C#N)=C(N)N(c2cccc(O)c2)C2=C1C(=O)CC(C)(C)C2 (stereo unspecified)	200 (≈ 376 µM)	200 (≈ 376 µM)	1000 (≈ 1880 µM)	250 (≈ 470 µM)	0.034 (≈ 0.064 µM)	62.5 (≈ 118 µM)	38	500 (≈ 941 µM)	200 (≈ 376 µM)	34	500 (≈ 941 µM)
